# In ChEMBL document CHEMBL2331329, “Synthesis and biological evaluation of 2-(alkoxycarbonyl)-3-anilinobenzo[b]thiophenes and thieno[2,3-b]pyridines as new potent anticancer agents” (J Med Chem, 2013):
# Activity calls are given as the source filed them. The rule behind the calls is not given here.
# Columns and labels:
# HeLa [1] = assay: Cell cycle arrest in human HeLa cells assessed as increase in activated cdc25 level at 10 to 100 nM after 24 to 48 hrs by Western Blot analysis; format: functional, cell-based
# Procedure, shortened: (§1)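 HeLa cells exposed to 10 or 100 nM for 24 or 48 h, washed in ice-cold PBS, lysed on ice 30 min, spun at 15000g at 4 °C. 20 μg protein run on 7.5–15% SDS–PAGE, blotted to PVDF, blocked overnight at 4 °C. Primary antibodies 2 h at room temperature, peroxidase secondary 60 min, ECL detection, β-actin reprobe as loading control.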
# HeLa [2] = assay: Induction of apoptosis in human HeLa cells assessed as Mcl-1 phosphorylation at 10 to 100 nM after 24 hrs by Western Blot analysis; format: functional, cell-based; procedure, shortened: as §1
# Bos taurus = organism: Bos taurus; assay: Displacement of [3H]colchicine from bovine brain tubulin at 1 uM after 20 mins by turbidimetric analysis
# A549 [3] = assay: Ratio of Combretastatin A-4 IC50 to compound IC50 for human A549 cells; format: functional
# HeLa [4] = assay: Induction of apoptosis in human HeLa cells assessed as ROS production at 10 to 100 nM after 24 to 48 hrs by H2-DCFDA staining-based flow cytometry relative to control; format: functional, cell-based
# Procedure, shortened: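 HeLa cells treated 24 or 48 h, then stained with H2-DCFDA or hydroethidine. ROS read by flow cytometry against untreated control. Mean ± SEM of three independent experiments.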
# HeLa [5] = assay: Induction of apoptosis in human HeLa cells assessed as reduction of Xiap expression at 10 nM after 24 hrs by Western Blot analysis; format: functional, cell-based; procedure, shortened: as §1
# HL-60 = assay: Ratio of Combretastatin A-4 IC50 to compound IC50 for human HL60 cells; format: functional
# Mus musculus = assay: Toxicity in Balb/c mouse xenografted with mouse BNL 1ME A.7R.1 cells assessed as decrease in body weight at 5 mg/kg, ip; format: organism-based; design: dose 5 mg/kg, route intraperitoneal; details: in vivo
# Procedure, shortened: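 Male Balb/c mice, 8 weeks old, given 10^7 syngeneic BNL 1ME A.7R.1 hepatoma cells subcutaneously in the dorsal region in 200 μL PBS. Randomised to groups of five. Dosed intraperitoneally once daily for 7 days at 5 mg/kg in 0.9% NaCl with 5% PEG 400 and 0.5% Tween 80, against vehicle and CA-4P. Tumours measured daily by caliper, V = AB2/2; body weight recorded. Mean ± SEM.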
# Jurkat = assay: Cell cycle arrest in human Jurkat cells assessed as accumulation at G2/M phase at 20 nM after 24 hrs by propidium iodide staining-based flow cytometry; format: functional
# Procedure, shortened: (§2)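 Jurkat, HT-29 and HeLa cells in exponential growth (5 × 10^5 cells) treated 24 h at a range of concentrations. Fixed in ice-cold 70% ethanol, lysed with buffer containing RNase A and 0.1% Triton X-100, stained with propidium iodide. DNA content read by flow cytometry and the percentage of cells per cycle phase derived from DNA histograms.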
# MCF7 = assay: Ratio of Combretastatin A-4 IC50 to compound IC50 for human MCF7 cells; format: functional
# LoVo [6] = assay: Cytotoxicity against human LoVo cells after 72 hrs by MTT assay; format: functional, cell-based
# Procedure, shortened: (§3)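 MTT viability test: 8 × 10^3 cells per well settled 18 h at 37 °C, 5% CO2, then given fresh medium with compound (from 10 mM DMSO stocks, final DMSO ≤0.25%) for 72 h. […] CEMVbl-100 is a vinblastine-selected P-gp line; LoVoDoxo is grown in Ham's F12 with 0.1 μg/mL doxorubicin. Resistance index = resistant IC50/parental IC50.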
# HeLa [7] = assay: Cell cycle arrest in human HeLa cells assessed as variation in cyclin B expression at 10 to 100 nM after 24 to 48 hrs by Western Blot analysis; format: functional, cell-based; procedure, shortened: as §1
# [8] = Cytotoxicity against human CEM/VBL100 cells after 72 hrs by MTT assay; format: functional, cell-based; details: CEM/VBL100, 72 h; procedure, shortened: as §3
# HeLa [9] = assay: Induction of apoptosis in human HeLa cells assessed as caspase-3 cleavage at 10 to 100 nM after 24 to 48 hrs by Western Blot analysis; format: functional, cell-based; procedure, shortened: as §1
# HeLa [10] = assay: Cytotoxicity against human HeLa cells after 72 hrs by MTT assay; format: functional, cell-based
# LoVo [11] = assay: Resistance index, ratio of IC50 for human LoVo/DX cells to IC50 for human LoVo cells; format: functional; procedure, shortened: as §3
# HeLa [12] = assay: Induction of apoptosis in human HeLa cells assessed as PARP cleavage at 10 nM after 24 hrs by Western Blot analysis; format: functional, cell-based; procedure, shortened: as §1
# HeLa [13] = assay: Induction of apoptosis in human HeLa cells assessed as caspase-9 cleavage at 10 to 100 nM after 24 to 48 hrs by Western Blot analysis; format: functional, cell-based; procedure, shortened: as §1
# HeLa [14] = assay: Induction of apoptosis in human HeLa cells assessed as early apoptotic cells at 10 to 100 nM by annexin V-FITC and propidium iodide staining-based flow cytometry; format: functional, cell-based; details: TDE = time-dependent effect
# Procedure, shortened: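 HeLa cells treated 24 or 48 h, then co-labelled with annexin-V–FITC and propidium iodide. Flow cytometry with 488 nm excitation and emission at 525 nm (FITC) and 585 nm (PI); early apoptotic cells counted as annexin-V+/PI−. Mean ± SEM of three independent experiments.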
# HeLa [15] = assay: Induction of apoptosis in human HeLa cells assessed as mitochondrial membrane depolarization at 10 to 100 nM by JC-1 staining; format: functional, cell-based; details: TDE = time-dependent effect
# Procedure, shortened: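 HeLa cells treated 24 or 48 h, then stained with the potentiometric dye JC-1. Proportion of cells with depolarised mitochondria read by flow cytometry. Mean ± SEM of three independent experiments.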
# HT-29 = assay: Cell cycle arrest in human HT-29 cells assessed as accumulation at G2/M phase at 20 nM after 24 hrs by propidium iodide staining-based flow cytometry; format: functional; procedure, shortened: as §2
# HeLa [16] = assay: Cell cycle arrest in human HeLa cells assessed as accumulation at G2/M phase at 20 nM after 24 hrs by propidium iodide staining-based flow cytometry; format: functional; procedure, shortened: as §2
# [17] = Cytotoxicity against human SEM cells after 72 hrs by MTT assay; format: functional, cell-based
# Procedure, shortened: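 Cells plated at 8 × 10^3 per well, 18 h at 37 °C, 5% CO2, then fresh medium with graded compound concentrations (DMSO ≤0.25%) for 72 h. Jurkat, SEM, HL-60 grown in RPMI-1640; A549, HeLa, HT-29, MCF-7 in DMEM; 10% FBS with penicillin/streptomycin. MTT viability read-out; IC50 vs 0.25% DMSO controls; mean ± SE of at least three independent experiments.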
# PBL = assay: Cytotoxicity against human PBL cells after 72 hrs by MTT assay; format: cell-based
# Procedure, shortened: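 Peripheral blood lymphocytes from healthy donors isolated on a Lymphoprep gradient and rested overnight in RPMI-1640 with 10% FBS. Nonadherent cells at 5 × 10^5 cells/mL, with 2.5 μg/mL PHA for proliferating cultures or without it for resting ones. Compound exposure 72 h, viability by MTT. Mean ± SEM of three experiments.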
# A549 [18] = assay: Resistance index, ratio of IC50 for human A549-T12 cells to IC50 for human A549 cells; format: functional
# Procedure, shortened: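 Mean ± SE of at least three independent experiments. Resistance ratio = IC50 in resistant line/IC50 in nonresistant line.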
# A549 [19] = assay: Cytotoxicity against human A549 cells after 72 hrs by MTT assay; format: functional, cell-based; details: A549, 72 h
# CCRF-CEM = assay: Resistance index, ratio of IC50 for human CEM/VBL100 cells to IC50 for human CEM cells; format: functional; procedure, shortened: as §3
smiles,measurement,setting,value
COC(=O)c1sc2cc(OC)ccc2c1Nc1cc(OC)c(OC)c(OC)c1,Activity,HeLa [1],Active
same,Activity,HeLa [2],Active
same,inhibition,Bos taurus,85%
same,Ratio IC50,A549 [3],2
same,Activity,HeLa [4],Active
same,Activity,HeLa [5],Active
same,Ratio IC50,HL-60,2
same,Activity,Mus musculus,Toxic
same,Activity,Jurkat,Active
same,Ratio IC50,MCF7,2
same,IC50,LoVo [6],0.3 nM
same,Activity,HeLa [7],inactive
same,IC50,[8],1.3 nM
same,Activity,HeLa [9],Active
same,IC50,HeLa [10],0.28 nM
same,Ratio IC50,LoVo [11],1.3
same,Activity,HeLa [12],Active
same,Activity,HeLa [13],Active
same,Activity,HeLa [14],tde
same,Activity,HeLa [15],tde
same,Activity,HT-29,Active
same,Activity,HeLa [16],Active
same,IC50,[17],10.3 nM
same,IC50,PBL,> 10000 nM
same,Ratio IC50,A549 [18],1.5
same,IC50,A549 [19],8.5 nM
same,Ratio IC50,CCRF-CEM,0.4
